CAL PDZ FP-1: CAL PDZ peptide-binding inhibitors, primary screen, biochemical, fluorescence polarization, Cer-tagged CAL PDZ, HTS. purified CAL PDZ, TMR-peptide fluorescence polarization, 1 h. Golgi-associated PDZ and coiled-coil motif-containing protein (Homo sapiens), Q9HD26. inhibition, % at 20 µM. hit rate 0.02% among 330,000. AID 504414, 2011;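 active = highest replicate inhibition of at least 40%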;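 note: plate controls were DMSO neutral control wells for no effect and unlabeled competitor peptide control wells for full effect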
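material = purified tagged CAL PDZ domain construct (CerCALP) | compound dosing = 20 µM, one dose | times = 1 h at RT | measured by = fluorescence polarization from S- and P-plane intensities, G-factor corrected | read-out = inhibition from polarization loss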
Tn6 DDE FP: inhibitors of Tn6 peptide binding to fibrin DD(E), primary screen, biochemical, fluorescence polarization, human fibrin, Tn6 probe | Fibrinogen beta chain (Homo sapiens), P02675 | Fibrin DD(E) TRITC-Tn6 fluorescence polarization displacement | inhibition, % at 8.3 µM | hit rate 0.21% among 370,000;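 active = inhibition above a per-campaign cutoff: mean of compounds within control limits plus 3 SD, cut at about 15% in these data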;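 note: 0% = median of all compound wells on the plate and 100% = blocking peptide control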
GRK2 inh: compounds blocking aptamer binding on GRK2 – biochemical, human GRK2, bead flow cytometry, HTS, primary screen; Beta-adrenergic receptor kinase 1 (Homo sapiens), P25098; FAM-aptamer displacement from GRK2; inhibition of aptamer binding, % at 10 µM; hit rate 0.59% among 330,000; AID 488847, 2010;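 active = inhibition of aptamer binding above 40%, roughly 3 SD of noise, on plates passing a quality check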;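 note: median bead fluorescence of bound FAM aptamer so fluorescent compounds give negative values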
Target sequence (P25098 whole entry, looked up): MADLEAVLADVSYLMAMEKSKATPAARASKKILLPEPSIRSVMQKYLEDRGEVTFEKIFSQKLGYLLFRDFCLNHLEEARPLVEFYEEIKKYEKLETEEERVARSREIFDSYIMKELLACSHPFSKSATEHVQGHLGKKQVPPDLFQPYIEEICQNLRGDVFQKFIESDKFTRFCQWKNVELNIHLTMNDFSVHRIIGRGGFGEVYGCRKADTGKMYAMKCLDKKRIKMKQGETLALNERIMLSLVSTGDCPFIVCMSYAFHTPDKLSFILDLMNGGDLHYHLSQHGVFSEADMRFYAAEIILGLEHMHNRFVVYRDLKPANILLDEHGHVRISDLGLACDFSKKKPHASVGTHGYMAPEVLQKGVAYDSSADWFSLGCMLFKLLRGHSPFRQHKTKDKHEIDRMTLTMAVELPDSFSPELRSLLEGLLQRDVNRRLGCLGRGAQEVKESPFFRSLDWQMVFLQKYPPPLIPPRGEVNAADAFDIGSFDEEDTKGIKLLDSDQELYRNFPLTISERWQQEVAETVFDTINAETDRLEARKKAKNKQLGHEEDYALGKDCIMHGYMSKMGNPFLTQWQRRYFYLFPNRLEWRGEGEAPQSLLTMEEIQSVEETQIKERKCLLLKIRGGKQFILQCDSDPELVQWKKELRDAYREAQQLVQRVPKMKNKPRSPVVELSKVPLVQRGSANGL
CAL PDZ FP-2: untagged CAL PDZ binding inhibitors, primary screen, biochemical, fluorescence polarization, HTS. hit rate 0.92% among 300,000. inhibition, % at 24.9 µM. purified CAL PDZ, TMR-peptide fluorescence polarization, 1 h. Golgi-associated PDZ and coiled-coil motif-containing protein (Homo sapiens), Q9HD26;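 active = mean inhibition of at least 30% with at least half of replicates also reaching 30%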;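 note: 0% = DMSO neutral control and 100% = excess unlabeled competitor peptide PRC23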
ARNT-TACC3 inh: disruptors of ARNT/TACC3 protein interaction, primary screen, biochemical, AlphaScreen, single concentration; AlphaScreen His-ARNT PAS-B/GST-TACC3 binding, luminescence; TACC3 fragment carries E629A point mutation; inhibition, % at 9.99 µM; hit rate 0.66% among 390,000; AID 623870, 2012;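 active = mean inhibition of replicates at least 50% and at least half of replicates each reaching 50%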;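 note: 0% = complete ARNT plus TACC3 wells and 100% = ARNT alone without TACC3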
Tn7 DDE FP: inhibitors of Tn7 peptide binding to fibrin DD(E), primary screen, biochemical, fluorescence polarization, human fibrin, Tn7 probe; Fibrinogen beta chain (Homo sapiens), P02675; FP displacement of FITC-Tn7 peptide from fibrin DD(E); 0% = median of compound wells per plate; inhibition, % at 8.3 µM; hit rate 0.13% among 370,000; AID 720508, 2013;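 active = inhibition above the mean of compounds falling within the control limits plus 3 SD of them, cut at about 14% in these data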;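 note: 0% = plate median of compound wells and 100% = 10 µM Aha-Tn7 peptide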
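Assay system: Human fibrin DD(E) protein | Medium: Tris buffer with calcium and detergent, pH 7.8 | Reagent: 0.1 µM fluorescent Tn7 | Compound dosing: Single point at 8.3 µM | Times: 10 min preincubation, 3 h with tracer, room temperature | Detection: Fluorescence polarization of the labelled Tn7 tracer | Controls: Aha-Tn7 high control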
DDE Tn6 FP ctr: counter-screen hit for Tn6 peptide-fibrin DD(E) binding disruption; shares compounds with Tn6 DDE FP; hit rate 2% among 680; TRITC-Tn6 fluorescence polarization displacement; 0% = median of compound wells, not DMSO; inhibition, % at 8.3 µM;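 active = inhibition above the mean of test compounds lying between the control limits plus 3 SD of those, cut at about 14% in these data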;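 note: 0% = median of compound wells and 100% = wells with Aha-Tn7 blocking peptide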
DDE Tn6 confirm: inhibitors of Tn6 peptide binding to fibrin DD(E), confirmation, biochemical, fluorescence polarization, human fibrin, Tn6 probe; shares compounds with Tn6 DDE FP; FP displacement of TRITC-Tn6 peptide from DD(E); 0% = per-plate median of test wells; inhibition, % at 8.3 µM; hit rate 10% among 680;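 active = inhibition above the mean of compounds lying within the control limits plus 3 SD, cut at about 16% in these data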;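 note: 100% = high control wells holding a competing inhibitor peptide at 10 µM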
* hit, by the source's call; ! = not confirmed by another sample. The list is not random: actives were taken first. Their share in the collection is about 1.8%.

How did CCn1ccc(=N)cc1 do in these assays?
CAL PDZ FP-1: 0.8; Tn6 DDE FP: 19.9*; GRK2 inh: 2.0; CAL PDZ FP-2: 2.5; ARNT-TACC3 inh: -5.6; Tn7 DDE FP: 4.8; DDE Tn6 FP ctr: 3.3; DDE Tn6 confirm: -7.6

Results for CCOC(=O)[C@]12CCCC=C1N(CCCOC)C(=O)[C@@H]2CC(=O)N1CCC(c2ccccc2)CC1 ?
Tn6 DDE FP: 1.4; Tn7 DDE FP: 2.1

Results for COc1ccccc1NC(=O)/C=C/c1ccc(OC)c(S(=O)(=O)N2CCOCC2)c1 ?
CAL PDZ FP-1: -6.2; Tn6 DDE FP: 16.8*; GRK2 inh: 1.0; CAL PDZ FP-2: -4.0; ARNT-TACC3 inh: 3.4; Tn7 DDE FP: 8.7; DDE Tn6 FP ctr: 3.3; DDE Tn6 confirm: -1.6

How did COC(=O)CNC(=O)C(C)(C)Oc1ccc(Cl)cc1 do in these assays?
Tn6 DDE FP: -1.8; GRK2 inh: 1.0; CAL PDZ FP-2: -5.3; ARNT-TACC3 inh: -4.4; Tn7 DDE FP: -4.8

Results for O=C(COC(=O)c1cc(-c2cccc3ccccc23)nc2ccccc12)NC1CCS(=O)(=O)C1 (stereo not drawn) ?
CAL PDZ FP-1: -1.7; Tn6 DDE FP: 29.8*; GRK2 inh: 4.0; CAL PDZ FP-2: -3.1; ARNT-TACC3 inh: -1.3; Tn7 DDE FP: -4.7; DDE Tn6 FP ctr: 5.6; DDE Tn6 confirm: 19.7*

What do the screens show for `O=C(COC(=O)CNC(=O)c1cccc(Br)c1)Nc1nnc(-c2ccccc2)o1`?
CAL PDZ FP-1: -0.4; Tn6 DDE FP: 0.3; GRK2 inh: 3.0; CAL PDZ FP-2: -2.2; ARNT-TACC3 inh: 4.9; Tn7 DDE FP: -0.8

How did O=C(O)c1ccc(-n2nc(C(F)(F)F)c3c2CCCC3)cc1 do in these assays?
CAL PDZ FP-1: -17.7; Tn6 DDE FP: 21.1*!; GRK2 inh: 0.0; CAL PDZ FP-2: 2.4; ARNT-TACC3 inh: -7.3; Tn7 DDE FP: 2.1; DDE Tn6 FP ctr: 3.9; DDE Tn6 confirm: 2.9

Results for CCN(CC)c1ccc(N=C2C=CC(=O)C=C2NC(C)=O)cc1 ?
Tn6 DDE FP: 20.0*; Tn7 DDE FP: -5.0; DDE Tn6 FP ctr: 4.2; DDE Tn6 confirm: 54.2*

Results for O=C(c1cccnc1)N1CCN(c2ccc3ccccc3n2)CC1 ?
CAL PDZ FP-1: -0.1; Tn6 DDE FP: 3.5; GRK2 inh: 2.0; CAL PDZ FP-2: -9.9; ARNT-TACC3 inh: -3.0; Tn7 DDE FP: -0.2

What do the screens show for `COc1ccc(N2C(=O)[C@@H]3C(c4cccnc4)=NO[C@@H]3C2=O)cc1`?
Tn6 DDE FP: -5.1; GRK2 inh: 3.0; Tn7 DDE FP: 4.1

How did C[C@@H](NC(=O)C[C@@H]1CC[C@@H]2[C@H](COC[C@H](O)CN2C(=O)Nc2cccc(F)c2)O1)c1ccccc1 do in these assays?
ARNT-TACC3 inh: -13.6

What do the screens show for `COC(=O)c1ccc2c(c1)SC1=C(CCCC1=O)N2`?
CAL PDZ FP-1: 0.8; Tn6 DDE FP: 21.9*; GRK2 inh: 0.0; CAL PDZ FP-2: 0.3; ARNT-TACC3 inh: 4.1; Tn7 DDE FP: -0.7; DDE Tn6 FP ctr: 1.0; DDE Tn6 confirm: 24.3*

Results for CCCOc1ccc(NC(=O)CC2C(=O)N(CC)C(=S)N2CCNC(C)=O)cc1 (stereo not drawn) ?
CAL PDZ FP-1: 0.8; Tn6 DDE FP: -0.9; GRK2 inh: 0.0; CAL PDZ FP-2: 5.4; ARNT-TACC3 inh: -4.3; Tn7 DDE FP: 5.1

How did C#CCN(Cc1ccco1)C(=O)c1nnc2c3ccccc3n(S(=O)(=O)c3ccc(C)cc3)c2n1 do in these assays?
Tn6 DDE FP: -12.5; Tn7 DDE FP: -4.5

Results for O=C(Nc1ccc(Cl)cc1)c1csc(-c2ccccc2)n1 ?
CAL PDZ FP-1: -3.5; Tn6 DDE FP: 28.2*; GRK2 inh: 0.0; CAL PDZ FP-2: -2.0; ARNT-TACC3 inh: -5.0; Tn7 DDE FP: 6.3; DDE Tn6 FP ctr: 10.5; DDE Tn6 confirm: 26.4*

Results for O=C(NCC(=O)N1CCN(S(=O)(=O)c2cccc(F)c2)CC1)c1ccc(Br)o1 ?
CAL PDZ FP-1: 0.0; Tn6 DDE FP: 15.8*; GRK2 inh: 2.0; CAL PDZ FP-2: -7.1; ARNT-TACC3 inh: -9.3; Tn7 DDE FP: -2.1; DDE Tn6 FP ctr: 13.7; DDE Tn6 confirm: 4.0

Results for COc1ccc(NC(=O)Cn2cnc3c(cnn3-c3ccc(C)c(C)c3)c2=O)c(OC)c1 ?
CAL PDZ FP-1: -0.5; Tn6 DDE FP: 15.9*; GRK2 inh: 0.0; CAL PDZ FP-2: -4.2; ARNT-TACC3 inh: -0.5; Tn7 DDE FP: 1.7; DDE Tn6 FP ctr: 5.7; DDE Tn6 confirm: -8.3

What do the screens show for `O=S(=O)(c1ccc(NC(=S)NCCC(c2ccccc2)c2ccccc2)cc1)N1CCOCC1`?
CAL PDZ FP-1: -2.9; Tn6 DDE FP: 16.8*; GRK2 inh: 0.0; CAL PDZ FP-2: -2.3; ARNT-TACC3 inh: -8.0; Tn7 DDE FP: 3.9; DDE Tn6 FP ctr: 1.5; DDE Tn6 confirm: -17.7

How did COc1ccc(C2=CC(c3ccco3)n3ncnc3N2)cc1 (stereo not drawn) do in these assays?
CAL PDZ FP-1: -3.2; CAL PDZ FP-2: -3.6; ARNT-TACC3 inh: 4.2

Results for CC(=O)c1c2c3c(cccc3n(C)c1=O)C(=O)c1ccccc1-2 ?
GRK2 inh: 25.0

How did Cc1ccc(NC(=O)CS(=O)CC(=O)Nc2ccccc2-c2ccc(C)o2)cc1 (stereo not drawn) do in these assays?
CAL PDZ FP-1: -1.5; Tn6 DDE FP: 22.2*; GRK2 inh: 6.0; CAL PDZ FP-2: -1.2; ARNT-TACC3 inh: -2.8; Tn7 DDE FP: 8.4; DDE Tn6 FP ctr: -1.2; DDE Tn6 confirm: -2.7

Compound activity deposited in PubChem BioAssay by several laboratories.
